Reference: ChEMBL document CHEMBL3286372, “Design, synthesis and structure-activity relationship of novel semi-synthetic flavonoids as antiproliferative agents” (2014)

How the values were obtained:
SW-620 = experiment: Growth inhibition of human SW620 cells after 48 hrs by coulter counting analysis; format: functional; conditions: SW-620, 48 h
Procedure, shortened: (§1)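 Five-dose NCI-60 follow-up, 0.01–100 µM, made from DMSO stock in buffered saline (final DMSO <1%), in duplicate wells. Cells in RPMI 1640 with 10% FBS at 6×10^4 cells/ml, 37 °C, 5% CO2, 48 h. Cells diluted tenfold in saline, Coulter-counted and corrected for dilution. GI50, TGI and LC50 taken from log concentration–percent growth curves.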

SK-MEL-5 = experiment: Growth inhibition of human SK-MEL-5 cells after 48 hrs by coulter counting analysis; format: functional; conditions: SK-MEL-5, 48 h; procedure, shortened: as §1
SNB-19 = experiment: Growth inhibition of human SNB19 cells after 48 hrs by coulter counting analysis; format: functional; conditions: SNB-19, 48 h; procedure, shortened: as §1
DU-145 = experiment: Growth inhibition of human DU145 cells after 48 hrs by coulter counting analysis; format: functional; conditions: DU-145, 48 h
Procedure, shortened: (§2)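 NCI five-dose screen at 0.01-100 µM, diluted from DMSO stocks in buffered saline (final DMSO <1%). Cells at 6×10^4 cells/ml in RPMI 1640 with 10% FBS, in duplicate wells, at 37 °C under 5% CO2 for 48 h. Cells diluted tenfold in saline and Coulter-counted. GI50, TGI and LC50 taken from log concentration-growth inhibition curves.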

A498 = experiment: Growth inhibition of human A498 cells after 48 hrs by coulter counting analysis; format: functional; conditions: A498, 48 h; procedure, shortened: as §2
CAKI-1 = experiment: Growth inhibition of human CAKI-1 cells after 48 hrs by coulter counting analysis; format: functional; conditions: CAKI-1, 48 h; procedure, shortened: as §2
[1] = Growth inhibition of human HCC2998 cells after 48 hrs by coulter counting analysis; format: functional; conditions: HCC 2998, 48 h; procedure, shortened: as §2
PC-3 = experiment: Growth inhibition of human PC3 cells after 48 hrs by coulter counting analysis; format: functional; conditions: PC-3, 48 h; procedure, shortened: as §1
[2] = Growth inhibition of human RXF393 cells after 48 hrs by coulter counting analysis; format: functional; conditions: RXF 393, 48 h; procedure, shortened: as §1
K562 = experiment: Growth inhibition of human K562 cells after 48 hrs by coulter counting analysis; format: functional; conditions: K562, 48 h; procedure, shortened: as §2
[3] = Growth inhibition of human UACC257 cells after 48 hrs by coulter counting analysis; format: functional; conditions: UACC-257, 48 h
Procedure, shortened: (§3)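 NCI five-dose screen, 0.01-100 µM, from DMSO stocks diluted in buffer saline (final DMSO <1%). Cells grown in RPMI 1640 + 10% FBS, seeded at 6×10^4 cells/ml, in duplicate wells. Exposure 48 h at 37 °C, 5% CO2. Cells diluted 10-fold in saline and counted by Coulter counter. GI50 derived from log concentration–percent growth inhibition curves. Controls carried matching PBS/saline/DMSO.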

SN12C = experiment: Growth inhibition of human SN12C cells after 48 hrs by coulter counting analysis; format: functional; procedure, shortened: as §1
[4] = Growth inhibition of human Hs 578T cells after 48 hrs by coulter counting analysis; format: functional; procedure, shortened: as §2
[5] = target: Glycogen synthase kinase-3 beta (Homo sapiens) (UniProt P49841); experiment: Inhibition of GSK-3beta (unknown origin) at 20 uM after 30 mins by scintillation counting analysis relative to control
Procedure, shortened: (§4)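 Recombinant kinases, cloned, expressed and purified in-house. Radiometric ³³P-ATP assay with kinase at ~10-50 nM final and 1-5 µg peptide or protein substrate. Compound at 20 µM final, in duplicate. Reaction started by adding ATP, run 30 min at ambient temperature, then spotted on P81 phosphocellulose. Plates washed in 1% phosphoric acid and counted by scintillation. No-substrate blank subtracted. Result is mean % activity change versus DMSO control.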

NCI-H23 = experiment: Growth inhibition of human NCI-H23 cells after 48 hrs by coulter counting analysis; format: functional; conditions: NCI-H23, 48 h; procedure, shortened: as §1
MDA-MB-231 = experiment: Growth inhibition of human MDA-MB-231 cells after 48 hrs by coulter counting analysis; format: functional; conditions: MDA-MB-231, 48 h; procedure, shortened: as §2
HCT-116 = experiment: Growth inhibition of human HCT116 cells after 48 hrs by coulter counting analysis; format: functional; conditions: HCT-116, 48 h; procedure, shortened: as §2
[6] = Growth inhibition of human BT549 cells after 48 hrs by coulter counting analysis; format: functional; conditions: BT-549, 48 h; procedure, shortened: as §2
HOP-62 = experiment: Growth inhibition of human HOP62 cells after 48 hrs by coulter counting analysis; format: functional; conditions: HOP-62, 48 h; procedure, shortened: as §2
[7] = Growth inhibition of human OVCAR8 cells after 48 hrs by coulter counting analysis; format: functional; conditions: OVCAR-8, 48 h; procedure, shortened: as §1
[8] = target: Cyclin-dependent kinase 2/cyclin E1 (Homo sapiens) (UniProt P24864+P24941); experiment: Inhibition of CDK2/Cyclin E1 (unknown origin) at 20 uM after 30 mins by scintillation counting analysis relative to control; format: protein-complex assay; procedure, shortened: as §4
NCI-H460 = experiment: Growth inhibition of human NCI-H460 cells after 48 hrs by coulter counting analysis; format: functional; conditions: NCI-H460, 48 h; procedure, shortened: as §1
CCRF-CEM [9] = experiment: Growth inhibition of human CCRF-CEM cells after 48 hrs by coulter counting analysis; format: functional; procedure, shortened: as §2
A549 = experiment: Growth inhibition of human A549/ATCC cells after 48 hrs by coulter counting analysis; format: functional; conditions: A549, 48 h; procedure, shortened: as §2
NCI-H522 = experiment: Growth inhibition of human NCI-H522 cells after 48 hrs by coulter counting analysis; format: functional; conditions: NCI-H522, 48 h; procedure, shortened: as §1
TK-10 = experiment: Growth inhibition of human TK10 cells after 48 hrs by coulter counting analysis; format: functional; conditions: TK-10, 48 h; procedure, shortened: as §3
[10] = Growth inhibition of human OVCAR8 cells at 10 uM after 48 hrs by sulforhodamine B assay relative to control; format: functional; conditions: OVCAR-8, 48 h, read-out: GI
Procedure, shortened: (§5)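 NCI-60 primary screen at a single 10 µM dose. Continuous 48 h exposure, with growth or viability estimated by sulforhodamine B protein staining. Reported as percent growth inhibition of treated cells relative to untreated growth.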

MDA-MB-468 = experiment: Growth inhibition of human MDA-MB-468 cells at 10 uM after 48 hrs by sulforhodamine B assay relative to control; format: functional; conditions: MDA-MB-468, 48 h, read-out: GI; procedure, shortened: as §5
[11] = Growth inhibition of human UO31 cells at 10 uM after 48 hrs by sulforhodamine B assay relative to control; format: functional; conditions: UO-31, 48 h, read-out: GI
Procedure, shortened: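 NCI-60 primary single-dose screen at 10 µM with continuous 48 h exposure. Cell viability/growth read by sulforhodamine B protein staining. Reported as percent growth inhibition relative to untreated cells.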

CCRF-CEM [12] = experiment: Growth inhibition of human CCRF-CEM cells at 10 uM after 48 hrs by sulforhodamine B assay relative to control; format: functional; conditions: read-out: GI
Procedure, shortened: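 NCI-60 primary screen at a single dose of 10 µM with 48 h continuous exposure. Growth or viability read by sulforhodamine B protein staining and expressed as percent growth inhibition versus untreated cells.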

SR = experiment: Growth inhibition of human SR cells after 48 hrs by coulter counting analysis; format: functional; procedure, shortened: as §1

Glycogen synthase kinase-3 beta (Homo sapiens), sequence (P49841 whole entry, looked up): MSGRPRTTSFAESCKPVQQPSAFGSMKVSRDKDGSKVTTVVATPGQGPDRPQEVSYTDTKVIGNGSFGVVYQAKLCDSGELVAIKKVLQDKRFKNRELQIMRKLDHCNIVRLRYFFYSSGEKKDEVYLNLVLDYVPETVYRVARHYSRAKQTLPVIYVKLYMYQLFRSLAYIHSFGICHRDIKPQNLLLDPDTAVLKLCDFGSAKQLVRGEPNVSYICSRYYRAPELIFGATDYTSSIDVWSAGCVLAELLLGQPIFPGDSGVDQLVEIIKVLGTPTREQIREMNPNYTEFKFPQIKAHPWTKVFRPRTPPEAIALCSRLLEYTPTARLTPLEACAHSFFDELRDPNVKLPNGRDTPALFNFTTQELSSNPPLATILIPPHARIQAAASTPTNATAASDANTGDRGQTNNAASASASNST

| SMILES | GI50 (SW-620) [nM] | GI50 (SK-MEL-5) [nM] | GI50 (DU-145) [nM] | GI50 (CAKI-1) [nM] | GI50 [1] [nM] | GI50 (PC-3) [nM] | GI50 [2] [nM] | GI50 (K562) [nM] | GI50 [3] [nM] | GI50 (SN12C) [nM] | inhibition [5] [%] | GI50 (NCI-H23) [nM] | GI50 (MDA-MB-231) [nM] | GI50 (HCT-116) [nM] | GI50 (HOP-62) [nM] | GI50 [7] [nM] | inhibition [8] [%] | GI50 (NCI-H460) [nM] | GI50 (CCRF-CEM [9]) [nM] | GI50 (A549) [nM] | further results |
| --- | --- | --- | --- | --- | --- | --- | --- | --- | --- | --- | --- | --- | --- | --- | --- | --- | --- | --- | --- | --- | --- |
| COc1ccc(-c2cc(=O)c3c(OC)c4ccoc4c(/C=C/C=O)c3o2)cc1 | 2300 | 1690 | 4530 | 5030 | 13700 | 2580 | 2150 | 2800 | 3630 | 2320 | 11 | 2800 | 4220 | 1060 | 2980 | 2830 | 0 | 4700 | 1090 | 18500 | GI50 (SNB-19): 3160 nM; GI50 (A498): 17200 nM; GI50 [4]: 10400 nM; GI50 [6]: 2140 nM; GI50 (NCI-H522): 34600 nM |
| COc1c2occc2c(OC)c2c(=O)c(CN3CCOCC3)c(/C=C/c3ccc(Cl)cc3)oc12 | 3320 | 1240 | 2630 | 2450 | 2850 | 2500 | 2360 | 3280 | 2350 | 3050 | 5 | 3000 | 2920 | 2920 | 3240 | 2780 | 0 | 2050 | 1780 | 2850 | GI50 (TK-10): 5320 nM; inhibition of growth at 10 µM [10]: 60%; GI50 [4]: 1900 nM; inhibition of growth at 10 µM (MDA-MB-468): 86%; inhibition of growth at 10 µM [11]: 61%; GI50 [6]: 2380 nM; inhibition of growth at 10 µM (CCRF-CEM [12]): 81%; GI50 (NCI-H522): 1770 nM |
| COc1c(C(=O)/C=C/c2ccc(Cl)cc2)c(O)c(Br)c2occc12 | 2710 | 3330 | 4070 | 3350 | 2500 | 2940 | 2370 | 2880 | 4980 | 3770 | 30 | 3250 | 4330 | 2830 | 6820 | 3430 | 5 | 2990 | 2660 | 6720 | GI50 (SNB-19): 8240 nM; GI50 (A498): 3920 nM; GI50 (TK-10): 3480 nM; GI50 (NCI-H522): 2800 nM |
| C=CCc1c(O)c(C(=O)/C=C/c2ccc(Cl)cc2)c(OC)c2ccoc12 | 2560 | 2070 | 3850 | 2610 | 1790 | 3810 | 1720 | 3250 | 2390 | 4960 | 80 | 2780 | 4300 | 2740 | 2310 | 3040 | 3 | 3200 | 3330 | 4700 | GI50 (SR): 2770 nM; GI50 (SNB-19): 2850 nM; GI50 (A498): 2770 nM; GI50 (TK-10): 3620 nM; GI50 [4]: 4020 nM; GI50 [6]: 3000 nM; GI50 (NCI-H522): 1880 nM |
